Laboratory results as given in ChEMBL document CHEMBL5678806, “NMS-P937, an orally available, specific small-molecule polo-like kinase 1 inhibitor with antitumor activity in solid and hematologic malignancies” (Mol Cancer Ther, 2012).

Tests used:
[1] = target: Macrophage colony-stimulating factor 1 receptor (Homo sapiens) (UniProt P07333); assay: Inhibition of N-terminal His6-tagged recombinant human Fms (538 to end residues) expressed in baculovirus infected Sf21 cells assessed as residual activity at 1 uM relative to control
[2] = AUC in male cynomolgus monkey at 5 mg/kg, iv by LC-MS analysis; type: ADME, organism-based, Macaca fascicularis; conditions: in vivo
[3] = target: Tyrosine-protein kinase ZAP-70 (Homo sapiens) (UniProt P43403); assay: Inhibition of C-terminal His6 tagged recombinant human full length ZAP-70 expressed in Sf21 cells assessed as residual activity at 0.1 uM relative to control
[4] = target: Tyrosine-protein kinase Lyn (Homo sapiens, UniProt P07948); assay: Inhibition of LYN (unknown origin) in presence of [gamma-33P]ATP
[5] = test system: HL-60; assay: Antiproliferative activity against human HL-60 cells assessed as inhibition of cell growth incubated for 72 hrs by cell-titer glo assay; type: functional, cell-based; conditions: HL-60, 72 h
In short: (§1)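 Cells seeded at 10,000–30,000/cm² (adherent) or 100,000/mL (nonadherent) in medium with 10% fetal calf serum; after 24 h, treated in duplicate with serial dilutions for 72 h. Viable cell number read by CellTiter-Glo luminescence; IC50 from sigmoidal fit; at least two independent experiments.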

[6] = test system: HL-60; assay: Antitumor activity against human HL-60 cells xenografted in nu/nu mouse assessed as tumor growth inhibition at 60 mg/kg, po administered for 10 days relative to control; type: functional; conditions: HL-60, 240 h, time 10 day, read-out: TGI
[7] = target: Serine/threonine-protein kinase tousled-like 2 (Homo sapiens, UniProt Q86UE8); assay: Inhibition of N-terminal 6His-tagged recombinant human TLK2 (388 to end residues) expressed in baculovirus infected Sf21 cells assessed as residual activity at 0.1 uM relative to control
[8] = target: Tyrosine-protein kinase receptor TYRO3 (Homo sapiens) (UniProt Q06418); assay: Inhibition of N-terminal His6-tagged recombinant human Rse (451 to end residues) expressed in baculovirus infected Sf21 cells assessed as residual activity at 0.1 uM relative to control
[9] = Antiproliferative activity against human TF-1a cells assessed as inhibition of cell growth incubated for 72 hrs by cell-titer glo assay; type: functional, cell-based
[10] = target: Tyrosine-protein kinase Lyn (Mus musculus) (UniProt P25911); assay: Inhibition of N-terminal his6-tagged recombinant full-length mouse Lyn expressed in baculovirus infected Sf21 cells assessed as residual activity at 0.1 uM relative to control
[11] = Half-life in Sprague-Dawley rat at 10 mg/kg, iv by LC-MS analysis; type: ADME, organism-based; conditions: in vivo
[12] = test system: NCI-H1770; assay: Antiproliferative activity against human NCI-H1770 cells assessed as inhibition of cell growth incubated for 72 hrs by cell-titer glo assay; type: functional, cell-based; conditions: NCI-H1770, 72 h
In short: (§2)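 Cells from ATCC or ECACC, kept in supplier-recommended medium with 1% penicillin-streptomycin at 37°C, 5% CO₂. Seeded at 10,000–30,000/cm² (adherent) or 100,000/mL (nonadherent) in medium with 10% fetal calf serum. Dosed after 24 h in duplicate with serial dilutions. Viable cells read by CellTiter-Glo 72 h later. IC50 from sigmoidal fit. At least two independent experiments.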

[13] = target: Fibroblast growth factor receptor 1 (Homo sapiens, UniProt P11362); assay: Inhibition of FGFR1 (unknown origin) in presence of [gamma-33P]ATP
[14] = target: Rho-associated protein kinase 1 (Homo sapiens) (UniProt Q13464); assay: Inhibition of N-terminal His6-tagged recombinant human ROCK-I (17 to 535 residues) expressed in baculovirus infected Sf21 cells assessed as residual activity at 0.1 uM relative to control
[15] = test system: Toledo; assay: Antiproliferative activity against human Toledo cells assessed as inhibition of cell growth incubated for 72 hrs by cell-titer glo assay; type: functional, cell-based
[16] = target: Fibroblast growth factor receptor 4 (Homo sapiens) (UniProt P22455); assay: Inhibition of N-terminal His6-tagged recombinant human FGFR4 (442 to 755 residues) expressed in baculovirus infected Sf21 cells assessed as residual activity at 0.1 uM relative to control
[17] = target: Casein kinase 2 (Homo sapiens, UniProt P67870+P68400+P19784+Q8NEV1); assay: Inhibition of CK2 (unknown origin) in presence of [gamma-33P]ATP; type: protein assay
[18] = AUC in nu/nu mouse at 10 mg/kg, po by LC-MS analysis; type: ADME, organism-based; conditions: in vivo
[19] = test system: NCI-H82; assay: Antiproliferative activity against human NCI-H82 cells assessed as inhibition of cell growth incubated for 72 hrs by cell-titer glo assay; type: functional, cell-based; conditions: NCI-H82, 72 h; in short: as §2
[20] = test system: HL-60; assay: Antitumor activity against human HL-60 cells xenografted in nu/nu mouse assessed as efficacy parameter L0 at 60 mg/kg, po administered for 10 days relative to control; type: functional; conditions: time 10 day
[21] = test system: HOP-92; assay: Antiproliferative activity against human HOP-92 cells assessed as inhibition of cell growth incubated for 72 hrs by cell-titer glo assay; type: functional, cell-based; conditions: HOP-92, 72 h; in short: as §1
[22] = test system: LN-229; assay: Antiproliferative activity against human LN-229 cells assessed as inhibition of cell growth incubated for 72 hrs by cell-titer glo assay; type: functional, cell-based; conditions: LN-229, 72 h; in short: as §1
[23] = test system: OPM-2; assay: Antiproliferative activity against human OPM-2 cells assessed as inhibition of cell growth incubated for 72 hrs by cell-titer glo assay; type: functional, cell-based; conditions: OPM-2, 72 h; in short: as §2
[24] = Inhibition of PKAalpha (unknown origin) in presence of [gamma-33P]ATP; parameters: species or system Homo sapiens
[25] = test system: BXPC-3; assay: Antiproliferative activity against human BXPC-3 cells assessed as inhibition of cell growth incubated for 72 hrs by cell-titer glo assay; type: functional, cell-based; conditions: BXPC-3, 72 h
In short: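 Cells seeded 10,000–30,000/cm² (adherent) or 100,000/mL (suspension) in medium with 10% fetal calf serum; after 24 h treated in duplicate with serial dilutions for 72 h. Viable cells read by CellTiter-Glo luminescence; IC50 from sigmoidal fit; at least two independent experiments.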

[26] = target: Inhibitor of nuclear factor kappa-B kinase subunit beta (Homo sapiens) (UniProt O14920); assay: Inhibition of N-terminal His6 tagged recombinant full-length human IKKbeta expressed in baculovirus infected Sf21 cells assessed as residual activity at 1 uM relative to control
[27] = target: Serine/threonine-protein kinase MARK2 (Homo sapiens) (UniProt Q7KZI7); assay: Inhibition of N-terminal His6-tagged recombinant full-length human PAR-1Balpha expressed in baculovirus infected Sf21 cells assessed as residual activity at 1 uM relative to control
[28] = target: Tyrosine-protein kinase Fes/Fps (Homo sapiens) (UniProt P07332); assay: Inhibition of N-terminal His6-tagged recombinant full length human Fes expressed in baculovirus infected Sf21 cells assessed as residual activity at 1 uM relative to control
[29] = test system: SET-2; assay: Antiproliferative activity against human SET2 cells assessed as inhibition of cell growth incubated for 72 hrs by cell-titer glo assay; type: functional, cell-based; conditions: SET-2, 72 h; in short: as §2
[30] = target: Serine/threonine-protein kinase ULK3 (Homo sapiens) (UniProt Q6PHR2); assay: Inhibition of N-terminal 6His-tagged recombinant human full-length ULK3 expressed in baculovirus infected Sf21 cells assessed as residual activity at 0.1 uM relative to control
Chain of Serine/threonine-protein kinase ULK3 (Homo sapiens) (Q6PHR2 whole entry): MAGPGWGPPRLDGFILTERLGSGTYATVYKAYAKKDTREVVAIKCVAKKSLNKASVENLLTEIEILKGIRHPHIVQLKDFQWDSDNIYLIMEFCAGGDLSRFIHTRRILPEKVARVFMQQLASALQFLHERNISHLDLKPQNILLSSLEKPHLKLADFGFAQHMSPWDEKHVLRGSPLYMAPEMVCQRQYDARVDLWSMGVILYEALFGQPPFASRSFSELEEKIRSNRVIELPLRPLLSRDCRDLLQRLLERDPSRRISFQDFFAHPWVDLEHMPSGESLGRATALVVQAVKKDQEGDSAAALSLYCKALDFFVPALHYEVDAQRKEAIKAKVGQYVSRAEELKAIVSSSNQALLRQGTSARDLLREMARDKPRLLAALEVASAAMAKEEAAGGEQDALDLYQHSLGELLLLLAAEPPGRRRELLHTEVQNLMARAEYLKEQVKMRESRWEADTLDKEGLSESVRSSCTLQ

Chain of Macrophage colony-stimulating factor 1 receptor (Homo sapiens) (P07333 whole entry): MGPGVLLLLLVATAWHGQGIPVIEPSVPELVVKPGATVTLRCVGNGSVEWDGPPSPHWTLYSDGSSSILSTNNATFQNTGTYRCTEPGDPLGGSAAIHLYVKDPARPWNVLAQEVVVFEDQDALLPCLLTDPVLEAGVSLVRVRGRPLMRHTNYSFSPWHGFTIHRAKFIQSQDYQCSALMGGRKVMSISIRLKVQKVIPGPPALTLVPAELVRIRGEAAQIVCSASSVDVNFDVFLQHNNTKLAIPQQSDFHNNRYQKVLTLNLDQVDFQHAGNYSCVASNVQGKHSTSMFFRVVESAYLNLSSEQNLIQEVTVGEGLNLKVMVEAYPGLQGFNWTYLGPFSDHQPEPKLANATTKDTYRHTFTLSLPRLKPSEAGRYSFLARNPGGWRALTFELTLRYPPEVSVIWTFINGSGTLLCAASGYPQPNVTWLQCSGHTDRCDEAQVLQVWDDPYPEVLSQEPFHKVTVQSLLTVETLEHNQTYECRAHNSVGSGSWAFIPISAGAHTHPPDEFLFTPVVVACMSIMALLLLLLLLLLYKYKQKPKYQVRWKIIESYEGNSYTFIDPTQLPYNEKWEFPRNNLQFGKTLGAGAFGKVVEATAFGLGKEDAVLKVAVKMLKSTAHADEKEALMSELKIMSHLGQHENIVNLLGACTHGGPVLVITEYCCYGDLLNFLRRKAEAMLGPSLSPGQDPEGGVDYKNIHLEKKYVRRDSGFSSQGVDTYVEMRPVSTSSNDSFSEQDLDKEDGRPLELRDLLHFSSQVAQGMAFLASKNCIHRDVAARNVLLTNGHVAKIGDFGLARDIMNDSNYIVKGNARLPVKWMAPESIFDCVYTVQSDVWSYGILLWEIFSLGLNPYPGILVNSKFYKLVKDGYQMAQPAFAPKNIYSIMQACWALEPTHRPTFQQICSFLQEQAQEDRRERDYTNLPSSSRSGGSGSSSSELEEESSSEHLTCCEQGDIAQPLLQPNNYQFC
Chain of Fibroblast growth factor receptor 4 (Homo sapiens) (P22455 22-802 limits assumed): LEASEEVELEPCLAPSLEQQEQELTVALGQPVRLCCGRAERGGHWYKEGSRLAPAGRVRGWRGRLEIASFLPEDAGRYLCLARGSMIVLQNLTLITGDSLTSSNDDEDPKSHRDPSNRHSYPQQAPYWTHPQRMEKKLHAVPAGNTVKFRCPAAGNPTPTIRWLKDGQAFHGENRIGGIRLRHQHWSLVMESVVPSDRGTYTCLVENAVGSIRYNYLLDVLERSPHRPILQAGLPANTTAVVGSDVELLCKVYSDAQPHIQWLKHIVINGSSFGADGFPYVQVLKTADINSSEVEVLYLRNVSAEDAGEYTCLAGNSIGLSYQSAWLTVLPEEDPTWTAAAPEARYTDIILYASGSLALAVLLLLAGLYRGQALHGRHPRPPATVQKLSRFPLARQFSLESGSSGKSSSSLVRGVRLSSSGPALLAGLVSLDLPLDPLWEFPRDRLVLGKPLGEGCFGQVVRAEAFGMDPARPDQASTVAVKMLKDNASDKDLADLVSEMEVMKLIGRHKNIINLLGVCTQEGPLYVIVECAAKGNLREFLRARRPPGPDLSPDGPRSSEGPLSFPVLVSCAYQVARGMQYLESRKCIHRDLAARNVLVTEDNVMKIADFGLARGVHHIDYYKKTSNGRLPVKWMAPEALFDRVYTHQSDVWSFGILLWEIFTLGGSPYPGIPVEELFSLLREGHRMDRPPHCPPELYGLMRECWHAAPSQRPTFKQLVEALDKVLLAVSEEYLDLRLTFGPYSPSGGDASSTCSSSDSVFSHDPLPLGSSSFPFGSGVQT
Chain of Tyrosine-protein kinase Lyn (Mus musculus) (P25911 whole entry): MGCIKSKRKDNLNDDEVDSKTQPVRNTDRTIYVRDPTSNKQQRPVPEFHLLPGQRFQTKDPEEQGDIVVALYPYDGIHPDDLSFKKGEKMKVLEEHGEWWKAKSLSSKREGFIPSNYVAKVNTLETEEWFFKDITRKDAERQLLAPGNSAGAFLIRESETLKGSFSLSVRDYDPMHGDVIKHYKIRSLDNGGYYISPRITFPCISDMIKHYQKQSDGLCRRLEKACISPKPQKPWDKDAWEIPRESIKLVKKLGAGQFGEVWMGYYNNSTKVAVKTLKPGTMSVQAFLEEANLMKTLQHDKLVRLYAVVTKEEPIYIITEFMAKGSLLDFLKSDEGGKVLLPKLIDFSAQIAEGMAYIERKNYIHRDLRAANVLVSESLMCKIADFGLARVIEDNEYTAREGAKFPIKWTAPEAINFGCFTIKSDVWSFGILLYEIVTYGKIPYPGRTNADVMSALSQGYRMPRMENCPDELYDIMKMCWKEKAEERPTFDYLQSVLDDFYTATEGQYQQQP
Chain of Inhibitor of nuclear factor kappa-B kinase subunit beta (Homo sapiens) (O14920 whole entry): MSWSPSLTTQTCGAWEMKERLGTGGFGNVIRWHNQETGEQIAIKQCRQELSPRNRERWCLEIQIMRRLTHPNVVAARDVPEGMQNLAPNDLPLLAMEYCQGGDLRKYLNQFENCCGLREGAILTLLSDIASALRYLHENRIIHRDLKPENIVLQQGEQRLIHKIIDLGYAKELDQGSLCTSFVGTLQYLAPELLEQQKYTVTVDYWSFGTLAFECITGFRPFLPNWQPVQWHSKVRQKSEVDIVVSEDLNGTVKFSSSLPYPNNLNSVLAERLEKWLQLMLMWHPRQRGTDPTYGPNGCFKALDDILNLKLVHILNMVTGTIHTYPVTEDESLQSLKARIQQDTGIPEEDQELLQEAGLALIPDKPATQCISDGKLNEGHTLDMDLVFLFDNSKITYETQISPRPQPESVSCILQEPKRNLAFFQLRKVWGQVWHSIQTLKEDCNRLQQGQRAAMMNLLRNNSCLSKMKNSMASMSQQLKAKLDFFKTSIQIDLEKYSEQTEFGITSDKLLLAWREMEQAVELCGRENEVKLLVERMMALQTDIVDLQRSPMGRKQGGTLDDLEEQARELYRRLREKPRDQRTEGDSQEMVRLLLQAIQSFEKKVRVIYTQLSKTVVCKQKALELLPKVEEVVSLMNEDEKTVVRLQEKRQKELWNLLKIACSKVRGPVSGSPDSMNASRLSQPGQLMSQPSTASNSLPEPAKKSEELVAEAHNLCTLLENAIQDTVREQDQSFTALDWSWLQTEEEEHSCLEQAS
Chain of Tyrosine-protein kinase Lyn (P07948 whole entry): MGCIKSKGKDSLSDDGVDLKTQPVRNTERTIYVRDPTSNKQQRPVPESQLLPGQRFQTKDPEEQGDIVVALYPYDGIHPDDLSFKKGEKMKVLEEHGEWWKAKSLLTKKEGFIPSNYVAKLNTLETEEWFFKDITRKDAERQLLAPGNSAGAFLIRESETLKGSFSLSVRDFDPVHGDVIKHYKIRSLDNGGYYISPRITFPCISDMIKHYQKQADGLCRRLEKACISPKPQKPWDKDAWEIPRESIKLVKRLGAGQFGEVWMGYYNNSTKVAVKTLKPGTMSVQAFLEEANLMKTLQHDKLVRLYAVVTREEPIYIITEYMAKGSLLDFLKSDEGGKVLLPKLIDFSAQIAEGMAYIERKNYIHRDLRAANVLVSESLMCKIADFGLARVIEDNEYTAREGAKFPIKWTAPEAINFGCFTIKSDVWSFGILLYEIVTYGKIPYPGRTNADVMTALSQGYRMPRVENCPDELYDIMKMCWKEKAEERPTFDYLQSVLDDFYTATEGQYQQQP
Chain of Tyrosine-protein kinase ZAP-70 (Homo sapiens) (P43403 whole entry): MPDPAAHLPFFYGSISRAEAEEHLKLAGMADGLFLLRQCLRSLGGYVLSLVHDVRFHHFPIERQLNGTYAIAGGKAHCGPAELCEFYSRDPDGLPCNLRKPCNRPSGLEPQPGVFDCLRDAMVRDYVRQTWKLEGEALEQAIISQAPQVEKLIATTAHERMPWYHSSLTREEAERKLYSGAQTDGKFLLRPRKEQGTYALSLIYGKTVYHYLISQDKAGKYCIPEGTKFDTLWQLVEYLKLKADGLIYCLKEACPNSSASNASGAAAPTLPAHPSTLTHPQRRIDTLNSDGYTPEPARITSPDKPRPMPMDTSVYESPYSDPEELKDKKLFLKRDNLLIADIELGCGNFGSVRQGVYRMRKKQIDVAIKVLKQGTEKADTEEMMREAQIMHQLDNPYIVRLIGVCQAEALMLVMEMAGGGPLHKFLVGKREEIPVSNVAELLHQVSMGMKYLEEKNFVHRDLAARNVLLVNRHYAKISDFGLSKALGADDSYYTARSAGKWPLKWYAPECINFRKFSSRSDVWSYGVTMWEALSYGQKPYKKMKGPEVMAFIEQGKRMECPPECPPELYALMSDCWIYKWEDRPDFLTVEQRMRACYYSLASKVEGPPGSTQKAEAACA

CN1CCN(c2ccc(OC(F)(F)F)c(Nc3ncc4c(n3)-c3c(c(C(N)=O)nn3CCO)CC4)c2)CC1 [ONVANSERTIB]
Activity [1]: 90%
AUC [2]: 14.1 µM·h
Activity [3]: 88%
IC50 [4]: > 10 µM
IC50 [5]: 73 nM
inhibition in vivo at 60 mg/kg [6]: 98%
Activity [7]: 182%
Activity [8]: 137%
IC50 [9]: 1780 nM
Activity [10]: 137%
half-life [11]: 162 min
IC50 [12]: 68 nM
IC50 [13]: > 10 µM
Activity [14]: 145%
IC50 [15]: 42 nM
Activity [16]: 93%
IC50 [17]: 0.826 µmol/L
AUC [18]: 2 µM·h
IC50 [19]: 16 nM
Activity [20]: 0.06 g
IC50 [21]: 283 nM
IC50 [22]: 62 nM
IC50 [23]: 38 nM
IC50 [24]: > 10 µM
IC50 [25]: 117 nM
Activity [26]: 127%
Activity [27]: 87%
Activity [28]: 30%
IC50 [29]: 145 nM
Activity [30]: 139%
